One test relates to TgPPT1. As to the kind of experiment: Inhibition of recombinant TgPPT1, turnover of 4MU-octanoate. The format is biochemical, Toxoplasma gondii. Particulars: recombinant enzyme, 4MU-octanoate substrate; result in words. The essentials:
(§1)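 Purified full-length N-terminal His6 enzyme from E. coli, 50 nM final, with 10 μM test compound in 20 mM HEPES, 150 mM NaCl, 10 mM CHAPS, pH 7.4, at 37°C. 4MU-octanoate hydrolysis followed by fluorescence. Initial rates taken from a linear fit, in triplicate, normalized to DMSO control and expressed as percent inhibition.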

The next test has as its system TgASH2. Description: Inhibition of recombinant TgASH2, turnover of 4MU-octanoate. The format is biochemical, Toxoplasma gondii. Particulars: recombinant enzyme, 4MU-octanoate substrate; result in words. The procedure, abridged: as §1
A further test deals with TgASH3. Description: Inhibition of recombinant TgASH3, turnover of 4MU-octanoate. In kind it is biochemical, Toxoplasma gondii. Particulars: recombinant enzyme, 4MU-octanoate substrate; result in words. The procedure, abridged:
as §1

In a further test the test system is TgASH4. As to the kind of experiment: Gel-based competitive FP-TAMRA labeling of recombinant TgASH4. The format is binding, Toxoplasma gondii. Particulars: recombinant enzyme, gel-based FP-TAMRA competition; result in words. The essentials:
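Full-length N-terminal His6 enzyme, expressed in E. coli BL21-CodonPlus(DE3)-RIL (0.5 mM IPTG, 16 h, 19°C) and purified. 300 ng enzyme pre-incubated with DMSO or test compound (10 μM) for 30 min on ice, then labeled with FP-TAMRA for 30 min at 37°C. Quenched in reducing SDS buffer, resolved by SDS-PAGE, fluorescence-scanned (532 nm laser, 610 nm filter). Residual labeling expressed as percent inhibition versus DMSO.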

Test [1] has as its system T. gondii tachyzoites in HFFs. Description: Rosette formation assay. The format is cell-based, Toxoplasma gondii. Particulars: 10 μM dose, wild-type parasites in HFFs, 24 h. The essentials:
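Freshly egressed wild-type tachyzoites pre-treated with DMSO or 10 μM test compound were grown 24 h on confluent HFF coverslips (DMEM, 10% serum complex, 37°C, 5% CO2). Cells were PFA-fixed, Triton-permeabilized, BSA-blocked, stained with anti-Toxo-FITC (1:1000, overnight, 4°C), DAPI-mounted and imaged by confocal microscopy.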

On to `O=C(O)c1cccc(NC(=S)Nc2ccc3c(Cl)c(OCCBr)oc(=O)c3c2)c1` [JCP342], for which the “inhibitory activity against recombinant TgPPT1” value in the test on TgPPT1 is “significant inhibitory activity”.

On to `O=c1oc(OCCBr)c(Cl)c2ccc(NC(=S)Nc3ccccc3)cc12` [JCP343], for which, in the test with TgPPT1, the “inhibitory activity against recombinant TgPPT1” value was “virtually no activity”. Further, the “inhibition of TgASH2” value in the test with TgASH2 is recorded as “potent inhibitors”. For the same compound, the “inhibition of TgASH3” value in the test on TgASH3 is given as “potent inhibitors”. Moreover, the “inhibition of TgASH4” value in the test on TgASH4 is recorded as “potent inhibitors”.

Turning to `CCCCCCCCCCC[C@@H](C[C@@H]1OC(=O)[C@H]1CCCCCC)OC(=O)[C@H](CC(C)C)NC=O` [Orlistat], the “rosette formation inside the host cell” value in test [1] is listed as “disordered rosettes”.
